# Test results: ChEMBL document CHEMBL1122284, “Aromatic retinoic acid analogues. 2. Synthesis and pharmacological activity” (1983)
# Legend:
# Cricetinae gen. sp. [1] = experiment: Total cultures(12) versus active(12) at 10e-9 M conc. in hamster tracheal organ culture assay (TOC); format: functional, Trachea
# How it was run: (§1)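 Tracheas from Syrian golden hamsters kept on a vitamin A deficient diet from birth to 30–32 days old. Cultured serum-free (CMRL 1066 with insulin, hydrocortisone, glutamine, antibiotics), one explant per dish, 50% O2/45% N2/5% CO2, 36 °C, rocked. 3 days without retinoid, then 7 days with retinoid, medium renewed three times. Histology on day 10. Active means keratin/keratohyaline granules absent. Usually duplicate, 6–7 tracheas per concentration.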
# Cricetinae gen. sp. [2] = experiment: Total cultures(3) versus active(11) at 10e-10 M conc. in hamster tracheal organ culture assay (TOC); format: functional, Trachea; how it was run: as §1
# Cricetinae gen. sp. [3] = experiment: Total cultures(6) versus active(6) at 10e-8 M conc. in hamster tracheal organ culture assay (TOC); format: functional, Trachea; how it was run: as §1
# Cricetinae gen. sp. [4] = experiment: Relative potency with respect to retinoic acid in hamster tracheal organ culture assay (TOC); format: functional, Cricetulus griseus, Trachea
# Cricetinae gen. sp. [5] = experiment: ED50 of retinoid required to effect reversal of keratinization; format: functional; how it was run: as §1
# Cricetinae gen. sp. [6] = experiment: Total cultures(0) versus active(6) at 10e-11 M conc. in hamster tracheal organ culture assay (TOC); format: functional, Trachea; how it was run: as §1
# [7] = biological target: T1, Ornithine decarboxylase (Mus musculus) (UniProt P00860); experiment: Percent inhibition of the induction of ornithine decarboxylase at 17 nmol dose in mouse dorsal epidermis (ODC assay); format: functional
# T1 sequence (whole entry): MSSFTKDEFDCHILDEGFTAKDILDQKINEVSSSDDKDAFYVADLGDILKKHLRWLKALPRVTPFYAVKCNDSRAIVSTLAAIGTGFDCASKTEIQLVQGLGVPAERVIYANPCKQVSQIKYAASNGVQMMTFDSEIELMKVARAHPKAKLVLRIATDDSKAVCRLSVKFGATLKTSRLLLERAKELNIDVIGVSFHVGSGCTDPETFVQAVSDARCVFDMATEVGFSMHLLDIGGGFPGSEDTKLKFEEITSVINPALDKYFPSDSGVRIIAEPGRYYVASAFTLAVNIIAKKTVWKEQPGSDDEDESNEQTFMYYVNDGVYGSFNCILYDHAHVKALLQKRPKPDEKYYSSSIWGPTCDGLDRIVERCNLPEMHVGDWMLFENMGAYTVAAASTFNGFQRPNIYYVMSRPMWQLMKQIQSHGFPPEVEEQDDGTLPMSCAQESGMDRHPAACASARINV
# [8] = biological target: T1, Ornithine decarboxylase (Mus musculus); experiment: Percent inhibition of the induction of ornithine decarboxylase at 1.7 nmol in mouse dorsal epidermis (ODC assay); format: functional
# Cricetinae gen. sp. [9] = experiment: Total cultures(6) versus active (1) at 10e-11 M conc. in hamster tracheal organ culture assay (TOC); format: functional, Trachea; how it was run: as §1
# Cricetinae gen. sp. [10] = experiment: Total cultures(6) versus active (3) at 10e-10 M conc. in hamster tracheal organ culture assay (TOC); format: functional, Trachea; how it was run: as §1
# Cricetinae gen. sp. [11] = experiment: Total cultures(6) versus active (5) at 10e-9 M conc. in hamster tracheal organ culture assay (TOC); format: functional, Trachea; how it was run: as §1
# Cricetinae gen. sp. [12] = experiment: Total cultures(13) versus active (8) at 10e-10 M conc. in hamster tracheal organ culture assay (TOC); format: functional, Trachea; how it was run: as §1
# Cricetinae gen. sp. [13] = experiment: Total cultures(12) versus active (10) at 10e-9 M conc. in hamster tracheal organ culture assay (TOC); format: functional, Trachea; how it was run: as §1
# Cricetinae gen. sp. [14] = experiment: Total cultures(7) versus active (7) at 10e-8 M conc. in hamster tracheal organ culture assay (TOC); format: functional, Trachea; how it was run: as §1
# Cricetinae gen. sp. [15] = experiment: Total cultures(6) versus active (2) at 10e-11 M conc. in hamster tracheal organ culture assay (TOC); format: functional, Trachea; how it was run: as §1
# [16] = biological target: T1, Ornithine decarboxylase (Mus musculus); experiment: Percent inhibition of the induction of ornithine decarboxylase at 170 nmol in mouse dorsal epidermis (ODC assay); format: functional
# Cricetinae gen. sp. [17] = experiment: Total cultures(6) versus active (1) at 10e-10 M conc. in hamster tracheal organ culture assay (TOC); format: functional, Trachea; how it was run: as §1
# Cricetinae gen. sp. [18] = experiment: Total cultures(12) versus active (3) at 10e-9 M conc. in hamster tracheal organ culture assay (TOC); format: functional, Trachea; how it was run: as §1
# Cricetinae gen. sp. [19] = experiment: Total cultures(14) versus active (4) at 10e-8 M conc. in hamster tracheal organ culture assay (TOC); format: functional, Trachea; how it was run: as §1
# [20] = biological target: T1, Ornithine decarboxylase (Mus musculus); experiment: Percent inhibition of the induction of ornithine decarboxylase in mouse dorsal epidermis (ODC assay); format: functional
# Cricetinae gen. sp. [21] = experiment: Total cultures(2) versus active(12) at 10e-8 M conc. in hamster tracheal organ culture assay (TOC); format: functional, Trachea; how it was run: as §1
# Cricetinae gen. sp. [22] = experiment: Total cultures(0) versus active(12)at 10e-10 M conc. in hamster tracheal organ culture assay (TOC); format: functional, Trachea; how it was run: as §1
# Cricetinae gen. sp. [23] = experiment: Total cultures(1) versus active (13)at 10e-9 M conc. in hamster tracheal organ culture assay (TOC); format: functional, Trachea; how it was run: as §1
# Cricetinae gen. sp. [24] = experiment: Total cultures(10) versus active (12)at 10e-9 M conc. in hamster tracheal organ culture assay (TOC); format: functional, Trachea; how it was run: as §1
# Cricetinae gen. sp. [25] = experiment: Total cultures(6) versus active(13) at 10e-10 M conc. in hamster tracheal organ culture assay (TOC); format: functional, Trachea; how it was run: as §1
# Cricetinae gen. sp. [26] = experiment: Total cultures(11) versus active(12)at 10e-8 M conc. in hamster tracheal organ culture assay (TOC); format: functional, Trachea; how it was run: as §1
smiles,measurement,setting,value
CC1=C(/C=C/C(C)=C/c2ccc(C(=O)O)cc2F)C(C)(C)CCC1,Active/total cultures,Cricetinae gen. sp. [1],100%
same,Active/total cultures,Cricetinae gen. sp. [2],27%
same,Active/total cultures,Cricetinae gen. sp. [3],100%
same,Relative activity,Cricetinae gen. sp. [4],5
same,ED50,Cricetinae gen. sp. [5],6 pM
same,Active/total cultures,Cricetinae gen. sp. [6],0%
same,inhibition of control,[7],78%
same,inhibition of control,[8],37%
COc1cc(C(=O)O)ccc1/C=C(C)/C=C/C1=C(C)CCCC1(C)C,Relative activity,Cricetinae gen. sp. [4],3
same,ED50,Cricetinae gen. sp. [5],10 pM
same,Active/total cultures,Cricetinae gen. sp. [9],17%
same,inhibition of control,[7],37%
same,Active/total cultures,Cricetinae gen. sp. [10],50%
same,inhibition of control,[8],9%
same,Active/total cultures,Cricetinae gen. sp. [11],83%
CCOC(=O)c1ccc(/C=C(C)/C=C/C2=C(C)CCCC2(C)C)c(OC)c1,Active/total cultures,Cricetinae gen. sp. [12],62%
same,Active/total cultures,Cricetinae gen. sp. [13],83%
same,Active/total cultures,Cricetinae gen. sp. [14],100%
same,Active/total cultures,Cricetinae gen. sp. [15],33%
same,Relative activity,Cricetinae gen. sp. [4],5
same,ED50,Cricetinae gen. sp. [5],6 pM
same,inhibition of control,[7],39%
same,inhibition of control,[8],21%
CC1=C(/C=C/C(C)=C/c2ccc(C(=O)O)cc2)C(C)(C)CCC1,inhibition of control,[16],87%
same,Relative activity,Cricetinae gen. sp. [4],2
same,inhibition of control,[7],69%
same,inhibition of control,[8],62%
CCOC(=O)c1ccc(/C=C(C)/C=C/C2=C(C)CCCC2(C)C)o1,Active/total cultures,Cricetinae gen. sp. [17],17%
same,Active/total cultures,Cricetinae gen. sp. [18],25%
same,Active/total cultures,Cricetinae gen. sp. [19],29%
same,Relative activity,Cricetinae gen. sp. [4],<<0.1
same,ED50,Cricetinae gen. sp. [5],20 pM
same,inhibition of control,[7],9%
same,inhibition of control,[8],9%
CC1=C(/C=C/C(C)=C\c2ccc(C(=O)O)cc2)C(C)(C)CCC1,Relative activity,Cricetinae gen. sp. [4],<0.1
same,inhibition of control,[20],64%
same,ED50,Cricetinae gen. sp. [5],10 pM
same,inhibition of control,[7],43%
same,inhibition of control,[8],33%
CCOC(=O)c1ccc(/C(F)=C(C)\C=C\C2=C(C)CCCC2(C)C)cc1,Active/total cultures,Cricetinae gen. sp. [21],17%
same,Active/total cultures,Cricetinae gen. sp. [22],0%
same,Active/total cultures,Cricetinae gen. sp. [23],8%
same,Relative activity,Cricetinae gen. sp. [4],<0.1
same,inhibition of control,[20],5%
same,ED50,Cricetinae gen. sp. [5],20 pM
same,inhibition of control,[7],16%
CCOC(=O)c1ccc(/C(F)=C(C)/C=C/C2=C(C)CCCC2(C)C)cc1,Active/total cultures,Cricetinae gen. sp. [24],83%
same,Active/total cultures,Cricetinae gen. sp. [25],46%
same,Active/total cultures,Cricetinae gen. sp. [26],92%
same,Relative activity,Cricetinae gen. sp. [4],2
same,ED50,Cricetinae gen. sp. [5],20 pM
same,inhibition of control,[7],82%
same,inhibition of control,[8],56%
